Two molecules from ChEMBL document CHEMBL1146513, “Discorhabdins I and L, cytotoxic alkaloids from the sponge Latrunculia brevis” (J Nat Prod, 2004) can be followed below.

For one data set, the system named is K562. Nature of the data set: Cytotoxicity against human K562 cells by SRB assay. It counts as functional, cell-based. The method, boiled down:
(§1)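 Sulforhodamine B colorimetric staining quantifies cell growth and viability. Compounds were run in vitro against a 14-line tumour panel covering prostate, ovary, breast, melanoma, endothelial, NSCLC, leukaemia, pancreas and colon lines, with values reported as GI50.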

The next data set relates to SK-BR-3. Nature of the data set: Cytotoxicity against human SKBR3 cells by SRB assay. It counts as functional, cell-based. The method, boiled down:
as §1

A further data set concerns HT-29. Nature of the data set: Cytotoxicity against human HT-29 cells by SRB assay. It counts as functional. In a few lines:
as §1

Another data set relates to DU-145. Description: Cytotoxicity against human DU145 cells by SRB assay. It counts as functional, cell-based. In a few lines: as §1
The test system of data set [1] is LoVo. Nature of the data set: Cytotoxicity against human LoVo cells by SRB assay. The format is functional, cell-based. In a few lines:
as §1

For another data set, the system named is PANC-1. Description: Cytotoxicity against human PANC1 cells by SRB assay. It counts as functional, cell-based. In a few lines: as §1
A further data set relates to A549. Description: Cytotoxicity against human A549 cells by SRB assay. The format is functional, cell-based. In a few lines: as §1
Data set [2] concerns LoVo. Nature of the data set: Cytotoxicity against human doxorubicin-resistant LoVo cells by SRB assay. The format is functional, cell-based. The method, boiled down: as §1
The next data set deals with IGROV. Description: Cytotoxicity against human IGROV cells by SRB assay. The format is functional, cell-based. The method, boiled down: as §1
The test system of the next data set is IGROV-ET. Nature of the data set: Cytotoxicity against human IGROV-ET cells by SRB assay. The format is functional, cell-based. In a few lines:
as §1

A further data set concerns SK-MEL-28. Nature of the data set: Cytotoxicity against human SK-MEL-28 cells by SRB assay. The format is functional, cell-based. In a few lines:
as §1

Another data set relates to SK-OV-3. Nature of the data set: Cytotoxicity against human SKOV3 cells by SRB assay. It counts as functional, cell-based. In a few lines: as §1
Another data set has as its system LNCaP. Description: Cytotoxicity against human LNCAP cells by SRB assay. The format is functional, cell-based. The method, boiled down:
as §1

Data set [3] can be described thus: Cytotoxicity against human HMEC1 cells by SRB assay. The format is cell-based. As to conditions: hmec-1. The method, boiled down: as §1

SMILES strings stand for the structures. Activity calls are given as the source filed them. No cut-off for these calls is given here.

For the molecule `O=C1C=C[C@@]23C[C@@H](NC4=C2C2=NCCc5c[nH]c(c52)C4=O)SC3=C1` [1-DEBROMODISCORHABDIN B], the result with K562, in the data set on SK-BR-3, with DU-145, with LoVo [1], in the data set with PANC-1 and in the data set with A549 was Active. Also, the outcome with LoVo [2], in the data set on IGROV, in the data set with IGROV-ET, in the data set with SK-MEL-28, with SK-OV-3 and in the data set with LNCaP was Active. This molecule also showed a concentration for 50% growth inhibition (GI50) with HT-29 of 350 nM. Further, the result in [3] was Active.

For `O=C([O-])C(F)(F)F.O=C1C2=C3C4=[N+](CCc5c[nH]c1c54)[C@@H]1C(=O)C=C4S[C@@H](C[C@@]43[C@H]1O)N2` [DISCORHABDIN L], the result with K562, in the data set on SK-BR-3, with DU-145, in the data set on LoVo [1], with PANC-1 and with A549 was Active. For the same molecule, the result in the data set with LoVo [2], in the data set with IGROV, in the data set with IGROV-ET, in the data set with SK-MEL-28, in the data set on SK-OV-3 and in the data set with LNCaP was Active. This molecule also returned a 50% growth inhibitory concentration (GI50) in the data set on HT-29 of 120 nM. In addition, in data set [3], the result was Active.
